Among the data in ChEMBL document CHEMBL1138747, “Synthesis and structure--activity relationship in a class of indolebutylpiperazines as dual 5-HT(1A) receptor agonists and serotonin reuptake inhibitors” (J Med Chem, 2004) are IC50 and ED50 values, retold here.

The target in test [1] is Sodium-dependent serotonin transporter (Rattus norvegicus, UniProt P31652). Nature of the test: Inhibition of [3H]5-HT re-uptake in rat synaptosomes. The class given is subcellular, Brain.
Test [2] deals with D(2) dopamine receptor (Rattus norvegicus, UniProt P61169). Nature of the test: Displacement of [3H]spiperone from dopamine D2 receptor of rat striatal membranes. It is filed as cell membranes, Membrane. In a few lines:
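IC50 from 5–10 compound concentrations, each in triplicate, taken as the concentration (nM) giving 50% inhibition of specific radioligand binding.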
(In general: Displacement assays read how much labelled ligand stays bound in the presence of the test substance.)

Test [3] concerns the target T1, 5-hydroxytryptamine receptor 1A (Rattus norvegicus, UniProt P19327).
T1 sequence (P19327 whole entry): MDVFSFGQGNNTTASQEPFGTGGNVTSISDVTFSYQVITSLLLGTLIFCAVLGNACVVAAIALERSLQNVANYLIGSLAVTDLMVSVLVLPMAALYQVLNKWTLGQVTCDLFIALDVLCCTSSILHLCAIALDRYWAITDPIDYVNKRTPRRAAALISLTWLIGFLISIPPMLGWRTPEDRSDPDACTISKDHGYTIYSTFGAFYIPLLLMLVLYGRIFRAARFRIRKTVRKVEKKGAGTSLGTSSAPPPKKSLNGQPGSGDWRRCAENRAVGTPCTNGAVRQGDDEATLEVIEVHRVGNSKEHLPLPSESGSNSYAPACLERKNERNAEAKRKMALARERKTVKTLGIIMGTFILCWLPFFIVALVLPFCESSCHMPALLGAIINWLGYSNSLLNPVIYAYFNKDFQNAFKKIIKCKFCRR
The test is described as follows: Inhibition of 8-OH DPAT binding to rat hydroxytryptamine 1A receptor.

In test [4] the test system is Rattus norvegicus. The test is described as follows: Dose required to inhibit ultrasonic vocalisation on peroral administered. To be noted: po, read-out: ID50 (the source's name). The class given is functional. Put shortly: (§1)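 Rat ultrasonic vocalization test. In a priming session, up to 10 grid-floor shocks were given (1.8 mA, 0.3 s, 20 s apart). Rats not vocalizing on three consecutive trials were excluded. Next day, rats were tested 2 h after dosing: five shocks, then vocalization duration recorded over 3 min. ID50 (dose for half-maximal inhibition) came from dose–response curves.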

In test [5] the test system is Rattus norvegicus. Nature of the test: Dose required to inhibit ultrasonic vocalisation on subcutaneous administered. Particulars: sc, read-out: ID50 (the source's name). It is filed as functional. In a few lines:
as §1

D(2) dopamine receptor, sequence (P61169 whole entry): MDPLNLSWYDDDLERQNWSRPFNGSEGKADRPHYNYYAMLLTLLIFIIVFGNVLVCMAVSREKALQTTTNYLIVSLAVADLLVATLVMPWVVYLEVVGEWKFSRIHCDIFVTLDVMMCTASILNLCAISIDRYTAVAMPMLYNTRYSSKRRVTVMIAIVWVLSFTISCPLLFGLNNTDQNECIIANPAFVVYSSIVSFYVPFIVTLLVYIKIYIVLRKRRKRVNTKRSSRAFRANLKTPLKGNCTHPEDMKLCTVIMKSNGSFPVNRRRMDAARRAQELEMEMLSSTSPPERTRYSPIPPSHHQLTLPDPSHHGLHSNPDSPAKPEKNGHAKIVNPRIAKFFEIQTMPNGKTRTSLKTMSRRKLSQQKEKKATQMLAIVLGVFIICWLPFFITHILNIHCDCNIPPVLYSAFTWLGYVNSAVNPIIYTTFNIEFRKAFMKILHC
Sodium-dependent serotonin transporter, sequence (P31652 whole entry): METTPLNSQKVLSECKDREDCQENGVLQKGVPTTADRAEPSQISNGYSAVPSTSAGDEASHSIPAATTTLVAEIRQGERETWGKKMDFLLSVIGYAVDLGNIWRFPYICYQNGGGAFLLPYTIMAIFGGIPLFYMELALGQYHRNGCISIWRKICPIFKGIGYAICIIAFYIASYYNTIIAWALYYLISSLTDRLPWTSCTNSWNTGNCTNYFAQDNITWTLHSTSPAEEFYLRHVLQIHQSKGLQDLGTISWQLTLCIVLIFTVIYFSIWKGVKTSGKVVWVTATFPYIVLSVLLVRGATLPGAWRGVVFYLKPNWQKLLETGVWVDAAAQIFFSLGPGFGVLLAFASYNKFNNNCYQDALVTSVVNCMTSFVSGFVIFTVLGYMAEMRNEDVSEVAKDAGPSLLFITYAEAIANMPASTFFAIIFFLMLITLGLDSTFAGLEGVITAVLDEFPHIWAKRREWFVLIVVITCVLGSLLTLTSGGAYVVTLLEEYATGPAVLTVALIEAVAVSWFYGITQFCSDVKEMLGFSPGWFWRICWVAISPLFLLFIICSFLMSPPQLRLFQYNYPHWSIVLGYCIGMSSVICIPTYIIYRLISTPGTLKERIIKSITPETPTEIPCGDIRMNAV

Consider `COc1ccc(N2CCN(CCCCc3c[nH]c4ccc(C#N)cc34)CC2)cc1OC`, for which the values for the IC50 in test [1], in test [2] and in test [3] were 0.3 nM, 40 nM and 60 nM, respectively.

In the case of `N#Cc1ccc2[nH]cc(CCCCN3CCN(c4ccc5c(c4)CC(C(N)=O)O5)CC3)c2c1` (centres undefined), the IC50 in test [1] stood at 3.1 nM; in test [2], 1400 nM; in test [3] it was 3.2 nM.

For `N#Cc1ccc2[nH]cc(CCCCN3CCN(c4ccc5occc5c4)CC3)c2c1`, the IC50 in test [1] is 3.9 nM; in test [2] it was 8 nM; in test [3], 8.7 nM.

In the case of `N#Cc1ccc2[nH]cc(CCCCN3CCN(c4ccc5oc(C#N)cc5c4)CC3)c2c1`, the IC50 in test [1] is 1 nM; in test [2], above 630 nM; in test [3] it was 0.4 nM.

Regarding `N#Cc1ccc2[nH]cc(CCCCN3CCN(c4ccc5c(c4)CCO5)CC3)c2c1`, the results for the IC50 in test [1], in test [2] and in test [3] were 1 nM, 13 nM and 4 nM, respectively.

As for `O/N=C/c1ccc2[nH]cc(CCCCN3CCN(c4ccc5c(c4)OCCO5)CC3)c2c1`, the results for the IC50 in test [1], in test [2] and in test [3] were 5 nM, 9.4 nM and 0.4 nM, respectively.

Regarding `N#Cc1ccc2[nH]cc(CCCCN3CCN(c4ccc5sc(C(N)=O)cc5c4)CC3)c2c1`, the results for the IC50 in test [1] and in test [3] were 0.3 nM and 3.1 nM, respectively.

For the compound `O=Cc1ccc2[nH]cc(CCCCN3CCN(c4ccc5c(c4)OCCO5)CC3)c2c1`, the IC50 in test [1] was 1 nM; in test [2], below 100 nM; in test [3], 0.7 nM.

Take `COc1cc(C#N)ccc1N1CCN(CCCCc2c[nH]c3ccc(C#N)cc23)CC1`: the IC50 in test [1] amounted to 4.1 nM; in test [2], 6 nM; in test [3] it was 8 nM.

`N#Cc1ccc(N2CCN(CCCCc3c[nH]c4ccc(F)cc34)CC2)cc1`: the IC50 in test [1] was 2 nM; in test [2] it was above 100 nM; in test [3] it was 40 nM.

For the compound `N#Cc1ccc2[nH]cc(CCCCN3CCN(c4ccc5occc5c4C(N)=O)CC3)c2c1`, the IC50 in test [1] was found to be 5.5 nM; in test [2], 220 nM; in test [3], 3.3 nM.

For the compound `N#Cc1cc2cc(N3CCN(CCCCc4c[nH]c5ccc(F)cc45)CC3)ccc2o1`, the IC50 in test [1] was 3 nM; in test [2], above 100 nM; in test [3], 5 nM.

As for `N#Cc1ccc(N2CCN(CCCCc3c[nH]c4ccc(C#N)cc34)CC2)cc1`, the IC50 in test [1] came out at 1.3 nM; in test [2] it was 255 nM; in test [3], 1.1 nM. The ED50 in test [4] was 14 mg/kg.

As to `CCOCCOCCOc1cccc(N2CCN(CCCCc3c[nH]c4ccc(C#N)cc34)CC2)c1C#N`, the IC50 in test [1] came to 3.2 nM; in test [2], 28 nM; in test [3], 2 nM.

Turning to `N#Cc1ccc2[nH]cc(CCCCN3CCN(c4ccc(O)cc4)CC3)c2c1`, the IC50 is 0.5 nM in test [1], 35 nM in test [2] and 6 nM in test [3].

As for `Fc1ccc2[nH]cc(CCCCN3CCN(c4ccc5c(c4)OCCO5)CC3)c2c1`, the IC50 in test [1] was determined as 1 nM; in test [2], 130 nM; in test [3] it was 5 nM.

Regarding `N#Cc1ccc2[nH]cc(CCCCN3CCN(c4ccc(C(N)=O)cc4)CC3)c2c1`, the IC50 was 0.6 nM in test [1], above 270 nM in test [2] and 118 nM in test [3].

Regarding `COc1ccc2[nH]cc(CCCCN3CCN(c4ccc5c(c4)OCCO5)CC3)c2c1`, it took 100 nM to reach half-maximal inhibition in test [1] (IC50). That is a sub-micromolar value.

`N#Cc1ccc2[nH]cc(CCCCN3CCN(c4ccc(F)cc4)CC3)c2c1`: the IC50 in test [1] is 1 nM; in test [2], 4.2 nM. Moreover, the ED50 came to 7 mg/kg in test [4] and 3 mg/kg in test [5].

As for `N#Cc1ccc2[nH]cc(CCCCN3CCN(c4ccc5c(c4)CCCO5)CC3)c2c1`, the figures for the IC50 in test [1], in test [2] and in test [3] were 0.9 nM, below 42 nM and 5 nM, respectively.

In the case of `N#Cc1ccc2[nH]cc(CCCCN3CCN(c4cccc5cc(C(N)=O)oc45)CC3)c2c1`, the IC50 in test [1] was 2.6 nM; in test [2], 39 nM; in test [3], 1.9 nM.

`Fc1ccc2[nH]cc(CCCCN3CCN(c4ccc5c(c4)OCO5)CC3)c2c1`: the values for the concentration for half-maximal inhibition (IC50) in test [1], in test [2] and in test [3] were 1 nM, below 100 nM and 4 nM, respectively.

Consider `N#Cc1ccc2[nH]cc(CCCCN3CCN(c4ccc5c(c4)OCO5)CC3)c2c1`, for which the IC50 in test [1] is 0.6 nM; in test [2], 4.9 nM; in test [3] it was 0.7 nM. Also, the ED50 was 4 mg/kg in test [4] and 1 mg/kg in test [5].

On to `O=C(O)c1ccc2[nH]cc(CCCCN3CCN(c4ccc5c(c4)OCCO5)CC3)c2c1`, for which the IC50 is above 100 nM in test [2] and 4 nM in test [3].

As to `N#Cc1ccc2[nH]cc(CCCCN3CCN(c4cccc5oc(C(N)=O)cc45)CC3)c2c1`, the IC50 was found to be 8.5 nM in test [1], 6.6 nM in test [2] and 1.4 nM in test [3].

`N#Cc1ccc2[nH]cc(CCCCN3CCN(c4ccccc4)CC3)c2c1`: the figures for the IC50 in test [1], in test [2] and in test [3] were 1 nM, 3.8 nM and 400 nM, respectively.

For `COC(=O)c1ccc2[nH]cc(CCCCN3CCN(c4ccc5c(c4)OCCO5)CC3)c2c1`, the IC50 in test [1] is 50 nM; in test [2], below 100 nM; in test [3] it was 0.6 nM.

In the case of `N#Cc1ccc2[nH]cc(CCCCN3CCN(c4ccc5nsnc5c4)CC3)c2c1`, the half-maximal inhibitory concentration (IC50) in test [1] stood at 3.1 nM; in test [2] it was 31 nM; in test [3], 2 nM. For the same compound, the ED50 in test [5] is 3 mg/kg.

As for `N#Cc1ccc2[nH]cc(CCCCN3CCN(c4cc(F)c(C#N)c(F)c4)CC3)c2c1`, the figures for the IC50 in test [1] and in test [3] were 5.4 nM and 36 nM, respectively.

`N#Cc1ccc2[nH]cc(CCCCN3CCN(c4ccc5c(c4)OCCO5)CC3)c2c1`: the IC50 in test [1] came to 0.4 nM; in test [2], 5.6 nM; in test [3] it was 1 nM.

`N#Cc1ccc2[nH]cc(CCCCN3CCN(c4ccccc4C(N)=O)CC3)c2c1`: the IC50 was 16 nM in test [1], 47 nM in test [2] and 6.4 nM in test [3].

For `COc1ccc(N2CCN(CCCCc3c[nH]c4ccc(C#N)cc34)CC2)cc1`, the IC50 in test [1] was determined as 0.5 nM; in test [2], 46 nM; in test [3], 1 nM.

Regarding `N#Cc1ccc2[nH]cc(CCCCN3CCN(c4ccc5[nH]ccc5c4)CC3)c2c1`, the IC50 in test [1] was found to be 2.4 nM; in test [2], 5.7 nM; in test [3] it was 1.6 nM.

With `N#Cc1ccc2[nH]cc(CCCCN3CCN(c4c(C#N)cccc4C#N)CC3)c2c1`, the IC50 is 2 nM in test [1], below 100 nM in test [2] and 40 nM in test [3].

Regarding `O=c1ccc2cc(N3CCN(CCCCc4c[nH]c5ccc(F)cc45)CC3)ccc2o1`, the IC50 in test [1] is 0.9 nM; in test [2], above 100 nM; in test [3], 0.7 nM.

For `N#Cc1ccc2[nH]cc(CCCCN3CCN(c4cccc5nsnc45)CC3)c2c1`, the IC50 in test [1] was 1.5 nM; in test [2], 1.4 nM; in test [3] it was 1 nM.

On to `NC(=O)c1cc2cc(N3CCN(CCCCc4c[nH]c5ccc(F)cc45)CC3)ccc2o1`, for which the values for the concentration for half-maximal inhibition (IC50) in test [1], in test [2] and in test [3] were 0.3 nM, above 100 nM and 3 nM, respectively.

Consider `Clc1ccc2[nH]cc(CCCCN3CCN(c4ccc5c(c4)OCCO5)CC3)c2c1`, for which the figures for the IC50 in test [1], in test [2] and in test [3] were 20 nM, above 100 nM and 40 nM, respectively.

For `Oc1ccc2[nH]cc(CCCCN3CCN(c4ccc5c(c4)OCCO5)CC3)c2c1`, the half-maximal inhibitory concentration (IC50) in test [1] is 0.5 nM; in test [2], 77 nM; in test [3], 0.2 nM.

Consider `N#Cc1ccc2[nH]cc(CCCCN3CCN(c4ccc(O)c(C#N)c4)CC3)c2c1`, for which the values for the IC50 in test [1], in test [2] and in test [3] were 0.8 nM, 43 nM and 400 nM, respectively.

In the case of `NC(=O)c1ccc2[nH]cc(CCCCN3CCN(c4ccc5c(c4)OCCO5)CC3)c2c1`, the IC50 in test [1] stood at 60 nM.

For `c1ccc2c(CCCCN3CCN(c4ccc5c(c4)OCCO5)CC3)c[nH]c2c1`, the IC50 is 10 nM in test [1], above 100 nM in test [2] and 8 nM in test [3].

Turning to `N#Cc1ccc2[nH]cc(CCCCN3CCN(c4ccc(C#N)c(C#N)c4)CC3)c2c1`, the figures for the IC50 in test [1] and in test [3] were 2 nM and 12 nM, respectively.

As for `COc1cc(N2CCN(CCCCc3c[nH]c4ccc(C#N)cc34)CC2)ccc1C#N`, the IC50 in test [1] worked out at 3.4 nM; in test [3], 14 nM.

Turning to `N#Cc1ccc2[nH]cc(CCCCN3CCN(c4ccc5[nH]c(C(N)=O)cc5c4)CC3)c2c1`, the results for the IC50 in test [1], in test [2] and in test [3] were 2 nM, 140 nM and 14 nM, respectively.

As to `COc1ccc(Cl)cc1N1CCN(CCCCc2c[nH]c3ccc(C#N)cc23)CC1`, the values for the IC50 in test [1] and in test [3] were 6.8 nM and 30 nM, respectively.

On to `COc1ccccc1N1CCN(CCCCc2c[nH]c3ccc(C#N)cc23)CC1`, for which the IC50 in test [1] is 3 nM; in test [2], 0.7 nM; in test [3], 1 nM.

For the compound `COc1cccc(N2CCN(CCCCc3c[nH]c4ccc(C#N)cc34)CC2)c1C#N`, the concentration for half-maximal inhibition (IC50) in test [1] was found to be 3.9 nM; in test [2], 1.4 nM; in test [3] it was 5.6 nM.

One may read the IC50 as the concentration that inhibits the measured activity by half. Low readings indicate greater potency in that assay, high ones weaker potency in that assay.
